{"data": "Results collected from several papers", "organism": "Mycobacterium tuberculosis", "observed": "microbial growth", "note": "Lines come from different studies, so protocols differ."}
{"SMILES": "COC(=O)c1cc(-c2cccc(NC(=O)Nc3cccc(C#N)c3)c2)on1", "strain": "ATCC27294 H37RV", "time": "7 days", "MIC": "16 µg/mL"}
{"SMILES": "NNC(=O)c1ccncc1", "method": "resazurin", "strain": "H37RA", "time": "14 days", "MIC": "0.05 µg/mL"}
{"SMILES": "Nc1ccc(C(=O)O)c(O)c1", "method": "broth dilution", "strain": "H37RV", "MIC": "0.125 µg/mL"}
{"SMILES": "N#Cc1cc(C(F)(F)F)cc2c(=O)nc(N3CCN(CC4CC4)CC3)sc12", "method": "resazurin", "strain": "H37RV", "MIC": "> 2 µM"}
{"SMILES": "Cc1c(Cc2ccc(Cl)c(Cl)c2)c(=O)n2c([nH]c3ccccc32)c1C#N", "method": "broth dilution", "strain": "H37RV", "MIC": "0.5 µg/mL"}
{"SMILES": "O=C(NN1C(=O)CSC12CCCCC2)c1[nH]c2ccc(Cl)cc2c1-c1ccccc1", "strain": "ATCC27294 H37RV", "MIC": "16 µM"}
{"SMILES": "CC1=NN(CNc2c(O)c(S(=O)(=O)O)cc3ccccc23)C(=O)C1=NNn1c(-c2ccccc2)nc2ccccc2c1=O", "method": "resazurin", "strain": "H37RV", "MIC": "20.9 µM"}
{"SMILES": "COC(=O)c1cc(-c2cccc(NC(=O)Nc3ccccc3C)c2)on1", "strain": "ATCC27294 H37RV", "time": "7 days", "MIC": "2 µg/mL"}
{"SMILES": "O=C1C(=NNc2nc(-c3ccccc3)cs2)C(N=Cc2cccc(Cl)c2)=NN1c1ccccc1", "method": "resazurin", "strain": "H37RV", "MIC": "6.25 µg/mL"}
{"SMILES": "N#Cc1cc(C(F)(F)F)cc2c(=O)nc(N3CCN(CC4COC4)CC3)sc12", "method": "resazurin", "strain": "H37RV", "MIC": "> 2 µM"}
{"SMILES": "CC1CC(C)(C)CC2(C1)SCC(=O)N2NC(=O)c1[nH]c2ccc(Cl)cc2c1-c1ccccc1 (stereo not shown)", "strain": "ATCC27294 H37RV", "MIC": "500 µM"}
{"SMILES": "COC(=O)c1cc(-c2cccc(NC(=S)Nc3ccc(Cl)cc3)c2)on1", "strain": "ATCC27294 H37RV", "time": "7 days", "MIC": "1 µg/mL"}
{"SMILES": "Cc1ccc(-c2nc3ccc(C)cn3c2CC(=O)N(C)C)cc1", "strain": "H37RV", "time": "5 days", "MIC": "10 to 11 µM"}
{"SMILES": "COC(=O)c1cc(-c2cccc(NC(=O)Nc3ccc(F)c(F)c3)c2)on1", "strain": "ATCC27294 H37RV", "time": "7 days", "MIC": "0.5 µg/mL"}
{"SMILES": "C=CCOc1cc(O)cc(O)c1C(=O)[C@@H](C)CC", "method": "broth dilution", "strain": "H37RV", "MIC": "100 µg/mL"}
{"SMILES": "Cc1ccc2nc(C)c(C(=O)NCc3cccc(S(F)(F)(F)(F)F)c3)n2c1", "strain": "H37RV", "time": "5 days", "MIC": "0.2 µM"}
{"SMILES": "CCCCCCC/C=C\\C(O)C#CC#CC(=O)CCOC (stereo not shown)", "method": "resazurin", "strain": "ATCC27294 H37RV", "time": "7 days", "MIC": "> 60 µg/mL"}
{"SMILES": "CO[C@@H]1[C@@H](OC(N)=O)[C@@H](O)[C@H](Oc2ccc3c(O)c(NC(=O)c4ccc(O)c(CC=C(C)C)c4)c(=O)oc3c2C)OC1(C)C", "method": "resazurin", "strain": "H37RA", "time": "14 days", "MIC": "8 µg/mL"}
{"SMILES": "COC(=O)c1cc(-c2cccc(NC(=S)Nc3ccc(C#N)cc3)c2)on1", "strain": "ATCC27294 H37RV", "time": "7 days", "MIC": "2 µg/mL"}
{"SMILES": "NNC(=O)c1ccncc1", "method": "broth dilution", "strain": "H37RV", "time": "21 days", "MIC": "0.25 µg/mL"}
{"SMILES": "Cc1ccc(CN2CC[C@]34OC[C@H](C(C)C)N3C(=O)CC[C@@H]4C2)cc1", "strain": "H37RV", "MIC": "1.66 µM"}
{"SMILES": "Cc1cc(C)n(C(=O)c2ccc(-n3c(C)ccc3C)cc2)n1", "method": "broth dilution", "strain": "H37RV", "time": "21 days", "MIC": "8 µg/mL"}
{"SMILES": "CO[C@H]1/C=C/O[C@@]2(C)Oc3c(C)c(O)c4c(O)c(c(/C=N/N5CCN(C)CC5)c(O)c4c3C2=O)NC(=O)/C(C)=C\\C=C\\[C@H](C)[C@H](O)[C@@H](C)[C@@H](O)[C@@H](C)[C@H](OC(C)=O)[C@@H]1C", "strain": "H37RV", "MIC": "0.009 µM"}
{"SMILES": "O=C1C(=NNc2nc(-c3ccccc3)cs2)C(N=Cc2ccccc2Cl)=NN1c1ccccc1", "method": "resazurin", "strain": "H37RV", "time": "5 days", "MIC": "51.5 µM"}
{"SMILES": "O=C(NN1C(=O)CSC12CCCC2)c1[nH]c2ccc(Cl)cc2c1-c1ccccc1", "strain": "ATCC27294 H37RV", "MIC": "1000 µM"}
{"SMILES": "CC[C@@H](CO)NCCN[C@@H](CC)CO", "strain": "H37RV", "MIC": "5 µg/mL"}
{"SMILES": "CC1CCCC2(C1)SC(C)C(=O)N2NC(=O)c1[nH]c2ccc(Cl)cc2c1-c1ccccc1 (stereo not shown)", "strain": "ATCC27294 H37RV", "MIC": "500 µM"}
{"SMILES": "O=C1COCCN1c1ccc(CO[C@@H]2COc3nc([N+](=O)[O-])cn3C2)cc1", "strain": "H37RV", "MIC": "0.4 to 0.8 µg/mL"}
{"SMILES": "Cc1ccc(NC(=O)c2ccccc2)cc1Nc1nccn1-c1cc(NC2CCCC2)ncn1", "strain": "W4", "MIC": "> 20 µM"}
{"SMILES": "O=C1C(=NNc2nc(-c3ccccc3)cs2)C(N=Cc2ccc(O)cc2O)=NN1c1ccccc1", "method": "resazurin", "strain": "H37RV", "MIC": "6.25 µg/mL"}
{"SMILES": "COC(=O)c1cc(-c2cccc(NC(=O)Nc3ccc(Cl)cc3)c2)on1", "strain": "ATCC27294 H37RV", "time": "7 days", "MIC": "2 µg/mL"}
{"SMILES": "O=C(C1CCCN(S(=O)(=O)c2ccccc2[N+](=O)[O-])C1)N1CCN(C(c2ccc(F)cc2)c2ccc(F)cc2)CC1 (stereo not shown)", "strain": "ATCC27294 H37RV", "MIC": "> 25 µg/mL"}
{"SMILES": "COC(=O)c1cc(-c2cccc(NC(=S)NC3CCCCC3)c2)on1", "strain": "ATCC27294 H37RV", "time": "7 days", "MIC": "2 µg/mL"}
{"SMILES": "COc1nc2ccc(Br)cc2cc1[C@@H](c1ccccc1)[C@@](O)(CCN(C)C)c1cccc2ccccc12", "MIC": "0.06 µg/mL"}
{"SMILES": "CN[C@H](CC(C)C)C(=O)N[C@H]1C(=O)N[C@@H](CC(N)=O)C(=O)N[C@H]2C(=O)N[C@H]3C(=O)N[C@H](C(=O)N[C@H](C(=O)O)c4cc(O)cc(O)c4-c4cc3ccc4O)[C@H](O)c3ccc(c(Cl)c3)Oc3cc2cc(c3O[C@@H]2O[C@H](CO)[C@@H](O)[C@H](O)[C@H]2O[C@H]2C[C@](C)(N)[C@H](O)[C@H](C)O2)Oc2ccc(cc2Cl)[C@H]1O", "method": "resazurin", "strain": "H37RA", "time": "14 days", "MIC": "65 µg/mL"}
{"SMILES": "Cc1ccn2c(C(=O)NCc3cccc(S(F)(F)(F)(F)F)c3)c(C)nc2c1", "strain": "H37RV", "time": "5 days", "MIC": "0.65 µM"}
{"SMILES": "COC1C(O)C(n2ccc(=O)[nH]c2=O)OC1C(OC1OC(C(=O)Nc2ccc(F)c(F)c2)=CC(O)C1O)C(N)=O (stereo not shown)", "method": "resazurin", "strain": "H37RV", "MIC": "1.56 µg/mL"}
{"SMILES": "CC(C)[C@H]1CO[C@]23CCN(Cc4ccc(C(F)(F)F)cc4)C[C@H]2CCC(=O)N13", "strain": "H37RV", "time": "7 days", "MIC": "0.16 µM"}
{"SMILES": "COC(=O)c1cc(-c2cccc(NC(=S)Nc3cccc(Cl)c3)c2)on1", "strain": "ATCC27294 H37RV", "time": "7 days", "MIC": "4 µg/mL"}
{"SMILES": "CC(C)[C@H]1CO[C@]23CCN(Cc4ccc(OC(F)(F)F)cc4)C[C@H]2CCC(=O)N13", "method": "resazurin", "strain": "H37RV", "time": "7 days", "MIC": "0.17 µM"}
{"SMILES": "O=[N+]([O-])c1ccc(/C(O)=C/C(=S)S)cc1", "strain": "H37RA", "MIC": "7.8 µg/mL"}
{"SMILES": "CO[C@H]1/C=C/O[C@@]2(C)Oc3c(C)c(O)c4c(O)c(c(/C=N/N5CCN(C)CC5)c(O)c4c3C2=O)NC(=O)/C(C)=C\\C=C\\[C@H](C)[C@H](O)[C@@H](C)[C@@H](O)[C@@H](C)[C@H](OC(C)=O)[C@@H]1C", "strain": "H37RV", "time": "5 days", "MIC": "0.003 µM"}
{"SMILES": "COc1ccc2cc(-c3nc(C(C)(C)C)[nH]c3-c3ccnc(N)c3)ccc2c1", "strain": "ATCC27294 H37RV", "MIC": "5.4 µM"}
